In ChEMBL document CHEMBL1137260, “Design and biological evaluation of novel tubulin inhibitors as antimitotic agents using a pharmacophore binding model with tubulin” (J Med Chem, 2006):

Key:
Huh-7 = assay: Antiproliferative activity against human Huh7 cells after 48 hrs; assay type: functional, cell-based; conditions: Huh-7, 48 h
In short: (§1)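 Cells kept in DMEM with 10% FBS/glutamine/antibiotics, 37 °C, 5% CO2; 2 × 10⁴ cells seeded, after 24 h exposed to compounds (0.01–100 µM) for 48 h. Part of the supernatant was removed, CellTiter 96 Aqueous reagent added, 2 h further incubation at 37 °C, absorbance at 490 nm read; IC50 derived. Huh7 is a hepatoma line, 293T renal epithelial.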

HEK-293T = assay: Antiproliferative activity against human 293T cells after 48 hrs; assay type: functional, cell-based; in short: as §1
SNU-398 [1] = assay: Cell cycle arrest in SNU398 cells by accumulation at G2/M phase at 50 nM; assay type: functional, Homo sapiens
In short: (§2)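 SNU-398 hepatoma cells (5 × 10⁵) seeded, grown 24 h, then 48 h with compound or carrier alone. Harvested, PBS-washed twice, stained with a cell cycle analysis kit, analysed by flow cytometry; cell cycle phase percentages estimated, G2/M fraction reported.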

SNU-398 [2] = assay: Cell cycle arrest in SNU398 cells by accumulation at G2/M phase at 500 nM; assay type: functional, Homo sapiens; in short: as §2
SNU-398 [3] = assay: Cell cycle arrest in SNU398 cells by accumulation at G2/M phase at 5000 nM; assay type: functional, Homo sapiens; in short: as §2
Tubulin = assay: Inhibition of tubulin polymerization; assay type: protein-complex assay, Homo sapiens
In short: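 Tubulin polymerization kit used; components added to wells at 0 °C with 340 nm baselines, then assembly followed at 0 °C and 37 °C and measured turbidimetrically. Compounds tested at 0, 3, 10 and 30 µM; IC50 calculated from the polymerization data.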

| Compound | IC50 (Huh-7) [µM] | IC50 (Tubulin) [µM] | IC50 (HEK-293T) [µM] | Activity (SNU-398 [1]) [%] | Activity (SNU-398 [2]) [%] | Activity (SNU-398 [3]) [%] |
| --- | --- | --- | --- | --- | --- | --- |
| CN(C)CC(=O)Nc1ccc(C(=O)/C=C/c2ccccn2)cc1 | 8.4 | 19.8 | 8.2 | 31.9 | 32.7 | 43 |
| O=C(/C=C/c1ccccn1)c1ccccc1 [WR-190433] | 14.3 | > 30 | 13.8 |  |  |  |
| CC(=O)Nc1ccc(C(=O)/C=C/c2ccccn2)cc1 | 9.6 | 15.7 | 13.7 | 37.7 | 37.1 | 43.3 |

More lines, main results first:

| IC50 (Huh-7) [µM] | IC50 (Tubulin) [µM] | Compound | IC50 (HEK-293T) [µM] | Activity (SNU-398 [1]) [%] | Activity (SNU-398 [2]) [%] | Activity (SNU-398 [3]) [%] |
| --- | --- | --- | --- | --- | --- | --- |
| > 100 |  | CCOc1ccc(C(C)(C)C(=O)Nc2ccc(C(=O)/C=C/c3ccccn3)cc2)cc1 | > 100 |  |  |  |
| > 100 |  | O=C(/C=C/c1cccc2ccccc12)c1ccc(NC(=O)c2cccs2)cc1 | > 100 |  |  |  |
| 9.9 |  | O=C(/C=C/c1ccccn1)c1ccc(NC(=O)c2ccco2)cc1 | 9.8 | 36.3 | 36.3 | 46.6 |
